In article PMC6697428 (SLAS discovery : advancing life sciences R & D, 2018):
Read-outs that look alike come from different tables or passages of the source.

Assays:
ISRE-bla THP-1 cells = experiment: ISRE-bla THP-1 FRET reporter assay for prolonged IFN-α induced ISRE activation; format: cell-based, human
THP-1 cells = experiment: MTT cell viability assay; format: cell-based, human; conditions: for relative viability (MTT): 5 μM compound, overnight, relative to vehicle control (0.5% DMSO)
In short: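 THP-1 cells in 96-well plates were exposed to test compound at 5 μM for 18 h. MTT (0.5 mg/ml in assay media) was then added for 4–6 h. Cells were lysed overnight in 15% w/v SDS with 0.12% v/v 12N HCl. Absorbance was read at 570 nm against a 650 nm reference and expressed relative to vehicle (0.5% DMSO) wells.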

[1] = tested on: murine bone marrow derived dendritic cells; format: cell-based, mouse; conditions: 5 μM compound in presence of IFN-α, compared to IFN-α alone
human THP-1 cells = experiment: q-PCR of ISG15 and ISG56 gene expression in THP-1 cells; format: cell-based; conditions: 1 μM compound, 1000 U/mL IFN-α, 8 h, compared to vehicle
ISG15 in THP-1 cells = experiment: Immunoblot of IFN-α induced ISG15 protein expression; format: cell-based, human; conditions: 24 h
[2] = tested on: STAT1 phosphorylation in THP-1 cells; experiment: Immunoblot of STAT1 phosphorylation after IFN-α; format: cell-based, human; conditions: 1 μM compound pre-treatment 12 h, then IFN-α

| Structure (SMILES) | FRET ratio in the absence of exogenous interferon (ISRE-bla THP-1 cells; no IFN-α, even at higher concentrations of the compounds) | EC50 (ISRE-bla THP-1 cells; read-out: relative EC50 (ISRE activity), with 100 U/mL IFN, 16 h) [nM] | relative viability (MTT) (THP-1 cells) | % relative viability, dose response cytotoxicity (THP-1 cells; absence of IFN-α, dose response starting with 50 μM) [%] | mRNA expression of Isg56, Isg15, Ifi2712a, Irf7, Ifi16 [1] | mRNA expression of Isg56, Isg15, Ifi2712a, Irf7, Ifi16 ([1]; listed as KX2–391) | increase in gene expression for both ISG15 and ISG56 (human THP-1 cells) [fold] | levels of IFN-α induced ISG15 protein (ISG15 in THP-1 cells; 1 μM compound with IFN-α) | amounts of ISG15 protein without IFN-α (ISG15 in THP-1 cells; compound alone) | level of p-STAT1 after 30 minutes ([2]; 30 minutes) | level of p-STAT1 at 6 h post stimulation ([2]; 6 h) | relative viability (MTT) (THP-1 cells; 5 µM) | relative viability (MTT) (THP-1 cells; listed as Belinostat, 5 µM) |
| --- | --- | --- | --- | --- | --- | --- | --- | --- | --- | --- | --- | --- | --- |
| O=C(Cc1ccc(-c2ccc(OCCN3CCOCC3)cc2)cn1)NCc1ccccc1 [Compound 24, KX2–391] | no increase | 1640 | without significant toxicity | > 75 | significantly increased | increased | ~2 | increased | did not increase | elevated | minimal residual effect |  |  |
| O=C(/C=C/c1cccc(S(=O)(=O)Nc2ccccc2)c1)NO [Compound 26, belinostat] |  |  |  |  |  |  |  |  |  |  |  | toxic | relatively toxic |
